Here are results for 23 molecules from ChEMBL document CHEMBL1667773, “Synthesis and antifungal activity of furo[2,3-f]quinolin-5-ols” (2011).

The term MIC denotes the least concentration at which growth counts as inhibited.

Converted amounts (≈) assume the structure as drawn.

One experiment concerns Cryptococcus neoformans. In words: Antifungal activity against Cryptococcus neoformans KCCM 50564 after 1 day by twofold broth dilution method. As to conditions: KCCM 50564, 24 h.
The subject of a further experiment is Candida tropicalis. In words: Antifungal activity against Candida tropicalis KCCM 50662 after 1 day by twofold broth dilution method. Format: functional. Particulars: KCCM 50662, 24 h. The method in brief:
(§1)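 Candida strains were tested by twofold serial broth dilution in modified Sabouraud dextrose broth at roughly 1 × 10⁵ cells/mL, held at 37 °C and read after one day. MIC was taken as the lowest agent concentration, against fluconazole and 5-fluorocytosine standards.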
(In broth dilution the organism is exposed to a series of concentrations in liquid medium.)

Another experiment deals with Candida albicans. Description: Antifungal activity against Candida albicans KCCM 50235 after 1 day by twofold broth dilution method. Format: functional. As to conditions: KCCM 50235, 24 h. The method in brief:
as §1

The test system of another experiment is Aspergillus flavus. In words: Antifungal activity against Aspergillus flavus KCCM 11899 after 2 days by twofold broth dilution method. Particulars: KCCM 11899, 48 h. It is filed as functional. The method in brief: (§2)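 Twofold broth dilution in modified Sabouraud dextrose broth. Inoculum about 1 × 10⁵ cells/mL. Incubated at 37 °C and read after two days. MIC taken as the lowest concentration of agent tested, with fluconazole and 5-fluorocytosine as reference agents.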

Another experiment deals with Aspergillus niger. In words: Antifungal activity against Aspergillus niger KCTC 1231 after 2 days by twofold broth dilution method. Format: functional. As to conditions: KCTC 1231, 48 h. In a few lines: as §2
Another experiment concerns Pichia kudriavzevii. Description: Antifungal activity against Candida krusei KCCM 11655 after 1 day by twofold broth dilution method. It is filed as functional. As to conditions: KCCM 11655, 24 h. The method in brief:
as §1

Consider `CCOC(=O)c1c(N)oc2c1c(Sc1cccc(Cl)c1)c(O)c1ncccc12`, for which the MIC against Cryptococcus neoformans worked out at 1.6 µg/mL (≈ 3.86 µM); with Candida tropicalis it was 12.5 µg/mL (≈ 30.1 µM); with Candida albicans it was 6.3 µg/mL (≈ 15.2 µM); in the experiment with Aspergillus flavus it was 12.5 µg/mL (≈ 30.1 µM); against Aspergillus niger, 3.2 µg/mL (≈ 7.71 µM); with Pichia kudriavzevii, 6.3 µg/mL (≈ 15.2 µM).
As for `COC(=O)c1c(N)oc2c1c(Br)c(O)c1ncccc12`, the MIC amounted to 12.5 µg/mL (≈ 37.1 µM) against Cryptococcus neoformans; 6.3 µg/mL (≈ 18.7 µM) in the experiment with Candida tropicalis; 50 µg/mL (≈ 148 µM) against Candida albicans; 25 µg/mL (≈ 74.2 µM) in the experiment on Aspergillus flavus; 25 µg/mL (≈ 74.2 µM) against Aspergillus niger; 25 µg/mL (≈ 74.2 µM) in the experiment on Pichia kudriavzevii.
As for `CCOC(=O)c1c(N)oc2c1c(SC)c(O)c1ncccc12`, the MIC with Cryptococcus neoformans worked out at 6.3 µg/mL (≈ 19.8 µM); in the experiment on Candida tropicalis, 12.5 µg/mL (≈ 39.3 µM); with Candida albicans, 12.5 µg/mL (≈ 39.3 µM); against Aspergillus flavus, 50 µg/mL (≈ 157 µM); against Aspergillus niger it was 50 µg/mL (≈ 157 µM); with Pichia kudriavzevii, 50 µg/mL (≈ 157 µM).
Regarding `CCOC(=O)c1c(N)oc2c1c(Cl)c(O)c1ncccc12`, the MIC in the experiment with Cryptococcus neoformans was 25 µg/mL (≈ 81.5 µM); in the experiment with Candida tropicalis, 50 µg/mL (≈ 163 µM); in the experiment on Candida albicans, > 50 µg/mL; in the experiment with Aspergillus flavus it was > 50 µg/mL; against Aspergillus niger, > 50 µg/mL; in the experiment on Pichia kudriavzevii, 6.3 µg/mL (≈ 20.5 µM).
In the case of `CCOC(=O)c1c(N)oc2c1c(Sc1ccc(C)c(C)c1)c(O)c1ncccc12`, the MIC in the experiment on Cryptococcus neoformans amounted to 12.5 µg/mL (≈ 30.6 µM); against Candida tropicalis it was 12.5 µg/mL (≈ 30.6 µM); in the experiment with Candida albicans, 25 µg/mL (≈ 61.2 µM); in the experiment with Aspergillus flavus, 6.3 µg/mL (≈ 15.4 µM); with Aspergillus niger, 12.5 µg/mL (≈ 30.6 µM); in the experiment with Pichia kudriavzevii it was 25 µg/mL (≈ 61.2 µM).
Regarding `CCOC(=O)c1c(N)oc2c1c(Sc1ccc(F)cc1)c(O)c1ncccc12`, the MIC in the experiment on Cryptococcus neoformans was found to be 50 µg/mL (≈ 125 µM); against Candida tropicalis, 50 µg/mL (≈ 125 µM); with Candida albicans it was 50 µg/mL (≈ 125 µM); in the experiment with Aspergillus flavus, 6.3 µg/mL (≈ 15.8 µM); against Aspergillus niger, 50 µg/mL (≈ 125 µM); against Pichia kudriavzevii, 50 µg/mL (≈ 125 µM).
Take `CCOC(=O)c1c(N)oc2c1c(Br)c(O)c1ncccc12`: the MIC was found to be 25 µg/mL (≈ 71.2 µM) against Cryptococcus neoformans; 6.3 µg/mL (≈ 17.9 µM) against Candida tropicalis; 12.5 µg/mL (≈ 35.6 µM) with Candida albicans; 6.3 µg/mL (≈ 17.9 µM) in the experiment with Aspergillus flavus; 6.3 µg/mL (≈ 17.9 µM) against Aspergillus niger; 6.3 µg/mL (≈ 17.9 µM) in the experiment with Pichia kudriavzevii.
Regarding `CCOC(=O)c1c(N)oc2c1c(Sc1ccc(F)c(F)c1)c(O)c1ncccc12`, the MIC came out at 50 µg/mL (≈ 120 µM) in the experiment on Cryptococcus neoformans; 1.6 µg/mL (≈ 3.84 µM) in the experiment on Candida tropicalis; 0.8 µg/mL (≈ 1.92 µM) against Candida albicans; 1.6 µg/mL (≈ 3.84 µM) in the experiment with Aspergillus flavus; 1.6 µg/mL (≈ 3.84 µM) against Aspergillus niger; 1.6 µg/mL (≈ 3.84 µM) in the experiment on Pichia kudriavzevii.
In the case of `CCOC(=O)c1c(N)oc2c1c(Sc1ccc(Br)cc1)c(O)c1ncccc12`, the MIC against Cryptococcus neoformans came to 25 µg/mL (≈ 54.4 µM); against Candida tropicalis, 0.8 µg/mL (≈ 1.74 µM); against Candida albicans, 1.6 µg/mL (≈ 3.48 µM); against Aspergillus flavus, 0.8 µg/mL (≈ 1.74 µM); with Aspergillus niger it was 1.6 µg/mL (≈ 3.48 µM); against Pichia kudriavzevii, 1.6 µg/mL (≈ 3.48 µM).
As for `CCOC(=O)c1c(N)oc2c1c(Sc1ccc(C)cc1)c(O)c1ncccc12`, the MIC in the experiment with Cryptococcus neoformans turned out to be 12.5 µg/mL (≈ 31.7 µM); against Candida tropicalis, 12.5 µg/mL (≈ 31.7 µM); against Candida albicans, 6.3 µg/mL (≈ 16 µM); in the experiment with Aspergillus flavus it was 50 µg/mL (≈ 127 µM); with Aspergillus niger, 3.2 µg/mL (≈ 8.11 µM); in the experiment with Pichia kudriavzevii, 50 µg/mL (≈ 127 µM).
As for `OC(Cn1cncn1)(Cn1cncn1)c1ccc(F)cc1F` [FLUCONAZOLE], the MIC in the experiment with Cryptococcus neoformans amounted to 6.3 µg/mL (≈ 20.6 µM); in the experiment on Candida tropicalis it was 6.3 µg/mL (≈ 20.6 µM); against Candida albicans it was 50 µg/mL (≈ 163 µM); with Aspergillus flavus it was 25 µg/mL (≈ 81.6 µM); against Aspergillus niger, 12.5 µg/mL (≈ 40.8 µM); with Pichia kudriavzevii it was 12.5 µg/mL (≈ 40.8 µM).
As to `CCOC(=O)c1c(N)oc2c1c(Sc1ccccc1)c(O)c1ncccc12`, the MIC was 25 µg/mL (≈ 65.7 µM) in the experiment on Cryptococcus neoformans; 1.6 µg/mL (≈ 4.21 µM) in the experiment with Candida tropicalis; 3.2 µg/mL (≈ 8.41 µM) in the experiment with Candida albicans; 3.2 µg/mL (≈ 8.41 µM) against Aspergillus flavus; 3.2 µg/mL (≈ 8.41 µM) in the experiment with Aspergillus niger; 3.2 µg/mL (≈ 8.41 µM) in the experiment on Pichia kudriavzevii.
With `CCOC(=O)c1c(N)oc2c1c(Sc1ccc(O)cc1)c(O)c1ncccc12`, the MIC against Cryptococcus neoformans stood at 12.5 µg/mL (≈ 31.5 µM); with Candida tropicalis it was 6.3 µg/mL (≈ 15.9 µM); in the experiment with Candida albicans, 12.5 µg/mL (≈ 31.5 µM); with Aspergillus flavus it was 25 µg/mL (≈ 63.1 µM); in the experiment with Aspergillus niger, 3.2 µg/mL (≈ 8.07 µM); with Pichia kudriavzevii, 25 µg/mL (≈ 63.1 µM).
For the molecule `CCOC(=O)c1c(N)oc2c1c(Sc1cccc(F)c1)c(O)c1ncccc12`, the MIC with Cryptococcus neoformans worked out at 50 µg/mL (≈ 125 µM); in the experiment on Candida tropicalis, 50 µg/mL (≈ 125 µM); in the experiment on Candida albicans it was 50 µg/mL (≈ 125 µM); in the experiment with Aspergillus flavus, 12.5 µg/mL (≈ 31.4 µM); in the experiment with Aspergillus niger, 25 µg/mL (≈ 62.7 µM); with Pichia kudriavzevii, 50 µg/mL (≈ 125 µM).
`COC(=O)c1c(N)oc2c1c(C)c(O)c1ncccc12`: the MIC in the experiment with Cryptococcus neoformans stood at 25 µg/mL (≈ 91.8 µM); in the experiment with Candida tropicalis, 6.3 µg/mL (≈ 23.1 µM); against Candida albicans it was 0.8 µg/mL (≈ 2.94 µM); with Aspergillus flavus, 3.2 µg/mL (≈ 11.8 µM); in the experiment on Aspergillus niger, 12.5 µg/mL (≈ 45.9 µM); in the experiment on Pichia kudriavzevii, 25 µg/mL (≈ 91.8 µM).
Consider `CCOC(=O)c1c(N)oc2c1c(Sc1cccc(C)c1)c(O)c1ncccc12`, for which the MIC in the experiment on Cryptococcus neoformans was 3.2 µg/mL (≈ 8.11 µM); against Candida tropicalis it was 25 µg/mL (≈ 63.4 µM); against Candida albicans, 12.5 µg/mL (≈ 31.7 µM); in the experiment on Aspergillus flavus, 12.5 µg/mL (≈ 31.7 µM); with Aspergillus niger, 25 µg/mL (≈ 63.4 µM); against Pichia kudriavzevii, 25 µg/mL (≈ 63.4 µM).
`Nc1nc(=O)[nH]cc1F` [FLUCYTOSINE]: the MIC in the experiment with Cryptococcus neoformans turned out to be 6.3 µg/mL (≈ 48.8 µM); with Candida tropicalis it was 3.2 µg/mL (≈ 24.8 µM); with Candida albicans, 3.2 µg/mL (≈ 24.8 µM); against Aspergillus flavus, 1.6 µg/mL (≈ 12.4 µM); in the experiment with Aspergillus niger, 3.2 µg/mL (≈ 24.8 µM); against Pichia kudriavzevii, 3.2 µg/mL (≈ 24.8 µM).
Regarding `Cc1ccc2cccnc2c1[N+](=O)[O-]`, the MIC was 50 µg/mL (≈ 266 µM) against Cryptococcus neoformans; > 50 µg/mL in the experiment with Candida tropicalis; > 50 µg/mL in the experiment on Candida albicans; > 50 µg/mL in the experiment on Aspergillus flavus; > 50 µg/mL against Aspergillus niger; > 50 µg/mL with Pichia kudriavzevii.
As for `Nc1ccc(O)c2ncccc12`, the MIC against Cryptococcus neoformans was > 50 µg/mL; in the experiment with Candida tropicalis, 50 µg/mL (≈ 312 µM); in the experiment on Candida albicans, 50 µg/mL (≈ 312 µM); in the experiment on Aspergillus flavus it was > 50 µg/mL; against Aspergillus niger, 50 µg/mL (≈ 312 µM); in the experiment with Pichia kudriavzevii it was > 50 µg/mL.
As for `CCOC(=O)c1c(N)oc2c1c(C)c(O)c1ncccc12`, the MIC in the experiment on Cryptococcus neoformans was 12.5 µg/mL (≈ 43.7 µM); in the experiment on Candida tropicalis, 25 µg/mL (≈ 87.3 µM); against Candida albicans it was 6.3 µg/mL (≈ 22 µM); with Aspergillus flavus, 12.5 µg/mL (≈ 43.7 µM); in the experiment with Aspergillus niger it was > 50 µg/mL; in the experiment on Pichia kudriavzevii, 25 µg/mL (≈ 87.3 µM).
Regarding `CCOC(=O)c1c(N)oc2c1c(SCC)c(O)c1ncccc12`, the MIC against Cryptococcus neoformans was > 50 µg/mL; in the experiment on Candida tropicalis it was 25 µg/mL (≈ 75.2 µM); in the experiment with Candida albicans, 50 µg/mL (≈ 150 µM); against Aspergillus flavus, 6.3 µg/mL (≈ 19 µM); against Aspergillus niger, 25 µg/mL (≈ 75.2 µM); in the experiment on Pichia kudriavzevii it was > 50 µg/mL.
For `CCOC(=O)c1c(N)oc2c1c(Sc1ccc(Cl)cc1)c(O)c1ncccc12`, the MIC against Cryptococcus neoformans was found to be 25 µg/mL (≈ 60.3 µM); in the experiment with Candida tropicalis it was 0.8 µg/mL (≈ 1.93 µM); against Candida albicans, 0.8 µg/mL (≈ 1.93 µM); in the experiment on Aspergillus flavus, 3.2 µg/mL (≈ 7.71 µM); in the experiment on Aspergillus niger it was 3.2 µg/mL (≈ 7.71 µM); with Pichia kudriavzevii, 1.6 µg/mL (≈ 3.86 µM).
`CCOC(=O)c1c(N)oc2c1c(Sc1ccc(OC)cc1)c(O)c1ncccc12`: the MIC was found to be 25 µg/mL (≈ 60.9 µM) against Cryptococcus neoformans; 6.3 µg/mL (≈ 15.3 µM) in the experiment with Candida tropicalis; 6.3 µg/mL (≈ 15.3 µM) against Candida albicans; 12.5 µg/mL (≈ 30.5 µM) against Aspergillus flavus; 3.2 µg/mL (≈ 7.8 µM) with Aspergillus niger; 6.3 µg/mL (≈ 15.3 µM) against Pichia kudriavzevii.
